Experiment [1] can be described thus: reducers of endogenous Her2 protein level, primary screen, SKBR3 breast tumor cells, AlphaScreen, ATP viability (AID 461).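 For Her2 level: lower value means less Her2 protein in the cells.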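 For viability: percent of carrier control wells set as 100% viability.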 To be noted: 18-24 h, measured here: SKBR3 viability, ATP luminescence, at 10 µM.
The target of experiment [2] is Receptor tyrosine-protein kinase erbB-2 (Homo sapiens) (UniProt P04626). The experiment is described as above. Particulars: 18-24 h, at 10 µM, stronger effect = lower value.
Sequence of Receptor tyrosine-protein kinase erbB-2 (Homo sapiens) (P04626 whole entry, looked up): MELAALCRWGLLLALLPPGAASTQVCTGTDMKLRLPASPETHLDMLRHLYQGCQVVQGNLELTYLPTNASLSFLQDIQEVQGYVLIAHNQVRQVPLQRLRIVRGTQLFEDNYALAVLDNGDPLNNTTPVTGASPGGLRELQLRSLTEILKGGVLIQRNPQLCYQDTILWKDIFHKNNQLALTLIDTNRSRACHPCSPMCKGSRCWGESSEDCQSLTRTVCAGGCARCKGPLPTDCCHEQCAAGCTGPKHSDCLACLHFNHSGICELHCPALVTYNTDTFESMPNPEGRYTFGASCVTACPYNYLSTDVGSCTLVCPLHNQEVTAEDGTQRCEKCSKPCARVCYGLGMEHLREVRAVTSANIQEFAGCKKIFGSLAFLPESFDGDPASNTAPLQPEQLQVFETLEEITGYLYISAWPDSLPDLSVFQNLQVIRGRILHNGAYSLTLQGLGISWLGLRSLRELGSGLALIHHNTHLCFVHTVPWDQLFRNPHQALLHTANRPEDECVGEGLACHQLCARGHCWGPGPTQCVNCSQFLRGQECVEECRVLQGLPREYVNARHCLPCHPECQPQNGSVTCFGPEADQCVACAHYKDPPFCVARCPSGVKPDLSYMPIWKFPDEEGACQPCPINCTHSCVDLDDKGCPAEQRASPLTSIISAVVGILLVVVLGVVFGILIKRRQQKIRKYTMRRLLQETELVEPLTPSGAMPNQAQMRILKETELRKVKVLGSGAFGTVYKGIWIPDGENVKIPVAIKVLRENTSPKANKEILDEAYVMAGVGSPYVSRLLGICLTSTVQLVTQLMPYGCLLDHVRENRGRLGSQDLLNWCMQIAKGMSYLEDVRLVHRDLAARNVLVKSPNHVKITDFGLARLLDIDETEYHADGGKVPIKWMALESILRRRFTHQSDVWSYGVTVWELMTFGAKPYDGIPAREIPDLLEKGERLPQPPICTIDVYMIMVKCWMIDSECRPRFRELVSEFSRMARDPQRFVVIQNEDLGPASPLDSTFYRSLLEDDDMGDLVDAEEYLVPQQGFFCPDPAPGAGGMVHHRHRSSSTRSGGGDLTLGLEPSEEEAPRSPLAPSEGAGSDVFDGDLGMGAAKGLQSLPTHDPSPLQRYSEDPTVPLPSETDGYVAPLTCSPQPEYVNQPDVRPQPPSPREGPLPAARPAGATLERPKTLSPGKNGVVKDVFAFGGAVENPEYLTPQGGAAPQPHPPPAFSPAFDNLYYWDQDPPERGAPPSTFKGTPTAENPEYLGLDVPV
Experiment [3] is described as follows: SK-BR-3 cell growth inhibitors, pilot screen, 24 h, human (AID 572;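 active = viability at or below 10% of carrier control in both of two separate runs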;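 note: compound exposure lasted between 18 and 24 h rather than exactly 24 h; 100% = carrier-treated control wells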). To be noted: SK-BR-3 viability, CellTiter-Glo luminescence, at 10 µM, stronger effect = lower value.
The nature of experiment [4]: HUVEC growth inhibition – cell-based, human, primary screen (AID 575;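 active = viability at or below 30% in both replicate assays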;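 note: 100% = median of untreated cell wells with 0.1% DMSO on each plate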). Particulars: HUVEC proliferation, CellTiter-Glo luminescence, 72 h; at 10 µM; stronger effect = lower value. A digest of the protocol: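 Timing: 72 h treatment at 37 °C; material: HUVEC primary cells; technique: CellTiter-Glo luminescence measuring cellular ATP; controls: vehicle and MePR control wells; measure: percent of median DMSO-control luminescence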

The nature of experiment [5]: growth inhibitors of H69AR lung tumor, primary screen, human, duplicate replicates (AID 580;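 active = viability at or under a set limit in both replicates, limit being median viability minus 3 SD, cut at about 48% in these data, passing the limit was not always enough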;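 note: 100% = mean luminescence of untreated wells and 0% = no signal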). To be noted: H69AR lung tumor cells viability, ATP luminescence, 72 h; at 10 µM; stronger effect = lower value.
The nature of experiment [6]: reversal of MRP1-mediated doxorubicin resistance, pilot screen, H69AR cells, doxorubicin co-treatment (AID 601;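 active = viability loss from added drug above about 55%, and viability with drug at most 40%, in both replicates, limit read from the data, passing the limit was not always enough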). Particulars: CellTiter-Glo, 72 h, at 10 µM; for differential viability (reversal): stronger effect = higher value.
Experiment [7] in a line: 384-well plate pilot, post-Golgi transport modulator project, inhibition of yeast transport mutant growth (AID 636; in the data active = inhibition above about 31%). Particulars: absorbance 615 nm, about 18 h, stronger effect = higher value.
Experiment [8] is described as follows: growth suppression of yeast trafficking mutant, preliminary HTS, modulators of trafficking downstream of Golgi apparatus project, 1536-format plate, OD 615 nm (AID 637; in the data active = inhibition above about 30%). Particulars: yeast transport mutant growth, absorbance 615 nm, 18 h; stronger effect = higher value.
Where [9] appears, read: H69AR cells + 2 uM doxorubicin, measured here: viability with 2 uM doxorubicin, stronger effect = lower value.
[10] abbreviates: H69AR cells, compound alone cytotoxicity.

For orientation: viability means a read-out of living cells in per cent, often relative to untreated cells. The term inhibition denotes the relative decrease from the control value, in per cent.

Active and inactive are the calls of the source.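 Rule for the calls, unless noted: active = Her2 level under about 52% in both replicate screens, with viability over 70% of control (limit read from the data); inconclusive = Her2 under the limit in one screen only, or viability under 70%; inactive = Her2 level above the set limit.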

In the case of `CCc1ccc(C=NC23CN4CN(CN(C4)C2)C3)s1`, the viability in experiment [1] was 108%; in experiment [3], 108% (inactive); in experiment [4], 95.2% (inactive); in experiment [5], 105% (inactive); in experiment [6] (setting [9]) it was 95.2%; in experiment [6] (setting [10]) it was 105%. In experiment [2], the Her2 level was 114% (inactive). In addition, the differential viability (reversal) in experiment [6] (H69AR cells + 2 uM doxorubicin) is 9.64% (inactive). Further, the inhibition in experiment [7] was 1.17% (inactive); in experiment [8], -3.61% (inactive).

For `CCOc1ccc(NC(=O)CN2CCN(CC(=O)Nc3ccc(F)c(F)c3)CC2)cc1`, the viability in experiment [1] is 95%; in experiment [3], 95% (inactive); in experiment [4], 89.3% (inactive); in experiment [5], 79.8% (inactive); in experiment [6] (setting [9]), 57.1%; in experiment [6] (setting [10]), 79.8%. In addition, in experiment [2], the Her2 level was 102% (inactive). Besides, the differential viability (reversal) in experiment [6] (H69AR cells + 2 uM doxorubicin) is 22.7% (inactive). For the same compound, the inhibition is -3.6% (inactive) in experiment [7] and 4.92% (inactive) in experiment [8].

For `O=C(O)CCC1(C(=O)O)OCCc2ccccc21` (stereo not given), the viability in experiment [1] was 112%; in experiment [3], 112% (inactive); in experiment [4], 107% (inactive); in experiment [5], 97.5% (inactive); in experiment [6] (setting [9]) it was 90.3%; in experiment [6] (setting [10]), 97.5%. Also, the Her2 level in experiment [2] was 83% (inactive). Further, the differential viability (reversal) in experiment [6] (H69AR cells + 2 uM doxorubicin) was 7.12% (inactive). Moreover, the inhibition in experiment [7] was -5.54% (inactive); in experiment [8], 2.86% (inactive).

For `FC(F)Oc1ccc(-c2csc(Cc3nnc4n3CCCCC4)n2)cc1`, the viability was 78% in experiment [1]; 78% (inactive) in experiment [3]; 110% (inactive) in experiment [4]; 97.2% (inactive) in experiment [5]; 91.5% in experiment [6] (setting [9]); 97.2% in experiment [6] (setting [10]). The Her2 level in experiment [2] is 102% (inactive). Moreover, the differential viability (reversal) in experiment [6] (H69AR cells + 2 uM doxorubicin) is 5.74% (inactive). In addition, the inhibition in experiment [7] was -7.26% (inactive); in experiment [8], -9.05% (inactive).

Consider `CCn1c(=O)cc(SCC(=O)N2CCN(C3CCCCC3)CC2)c2ccccc21`, for which the viability in experiment [1] is 88.5%; in experiment [3] it was 88.5% (inactive); in experiment [4], 79.2% (inactive); in experiment [5] it was 83.5% (inactive); in experiment [6] (setting [9]) it was 76.5%; in experiment [6] (setting [10]) it was 83.5%. Further, in experiment [2], the Her2 level was 77% (inactive). Also, the differential viability (reversal) in experiment [6] (H69AR cells + 2 uM doxorubicin) is 7.01% (inactive). Also, the inhibition is -0.92% (inactive) in experiment [7] and 0.18% (inactive) in experiment [8].

Consider `c1cnc2c(SCc3ccc(-c4nnco4)cc3)cccc2c1`, for which the viability was 98.5% in experiment [1]; 98.5% (inactive) in experiment [3]; 80.7% (inactive) in experiment [4]; 97.2% (inactive) in experiment [5]; 85.2% in experiment [6] (setting [9]); 97.2% in experiment [6] (setting [10]). Also, the Her2 level in experiment [2] is 101% (inactive). For the same compound, in experiment [6] (H69AR cells + 2 uM doxorubicin), the differential viability (reversal) was 12.1% (inactive). Further, the inhibition is -2.03% (inactive) in experiment [7] and -12.4% (inactive) in experiment [8].

Regarding `O=C(NCc1cccs1)C1CC(=O)N(c2ccccc2)C1` (stereo not given), the viability in experiment [1] was 96.5%; in experiment [3], 96.5% (inactive); in experiment [4] it was 123% (inactive); in experiment [5], 111% (inactive); in experiment [6] (setting [9]), 101%; in experiment [6] (setting [10]), 111%. Besides, in experiment [2], the Her2 level is 105% (inactive). The differential viability (reversal) in experiment [6] (H69AR cells + 2 uM doxorubicin) was 9.26% (inactive). In addition, the results for the inhibition in experiment [7] and in experiment [8] were -0.13% (inactive) and -2.3% (inactive), respectively.

Regarding `c1cc(-c2nc3ccccc3o2)nc(-c2nc3ccccc3o2)c1`, the viability in experiment [1] was 122%; in experiment [3], 122% (inactive); in experiment [4], 90.9% (inactive); in experiment [5], 87.6% (inactive); in experiment [6] (setting [9]), 80.2%; in experiment [6] (setting [10]) it was 87.6%. For the same compound, the Her2 level in experiment [2] was 94.5% (inactive). Further, the differential viability (reversal) in experiment [6] (H69AR cells + 2 uM doxorubicin) is 7.43% (inactive). Besides, the inhibition in experiment [7] was -4.21% (inactive); in experiment [8], 1.83% (inactive).

As for `O=C(NCc1ccc2c(c1)OCO2)C1CCCN(S(=O)(=O)c2cccnc2)C1` (stereo not given), the viability in experiment [1] was 95.5%; in experiment [3], 95.5% (inactive); in experiment [4], 101% (inactive); in experiment [5], 92.4% (inactive); in experiment [6] (setting [9]), 84.8%; in experiment [6] (setting [10]), 92.4%. Also, in experiment [2], the Her2 level was 102% (inactive). Moreover, the differential viability (reversal) in experiment [6] (H69AR cells + 2 uM doxorubicin) was 7.61% (inactive). Further, the inhibition in experiment [7] was 0.38% (inactive); in experiment [8] it was -6.5% (inactive).

As to `COc1ccc(-c2nn3c(-c4ccncc4)nnc3s2)cc1OC`, the viability is 105% in experiment [1]; 105% (inactive) in experiment [3]; 104% (inactive) in experiment [4]; 99.2% (inactive) in experiment [5]; 108% in experiment [6] (setting [9]); 99.2% in experiment [6] (setting [10]). Moreover, the Her2 level in experiment [2] was 116% (inactive). Moreover, the differential viability (reversal) in experiment [6] (H69AR cells + 2 uM doxorubicin) was -8.5% (inactive). Moreover, the values for the inhibition in experiment [7] and in experiment [8] were -0.39% (inactive) and 0.16% (inactive), respectively.

For the compound `CCCN(Cc1cc2ccc(C)cc2[nH]c1=O)C(=O)c1cccnc1`, the viability is 87% in experiment [1]; 87% (inactive) in experiment [3]; 89.3% (inactive) in experiment [4]; 87.4% (inactive) in experiment [5]; 89.7% in experiment [6] (setting [9]); 87.4% in experiment [6] (setting [10]). The Her2 level in experiment [2] was 93% (inactive). The differential viability (reversal) in experiment [6] (H69AR cells + 2 uM doxorubicin) was -2.29% (inactive). The inhibition was 0% (inactive) in experiment [7] and -3.28% (inactive) in experiment [8].

Take `CCOC(=O)C1CCCN(C/C(O)=C(\C#N)c2nc(-c3ccc(Cl)cc3)cs2)C1` (stereo not given): the viability in experiment [1] is 78.5%; in experiment [3], 78.5% (inactive); in experiment [4], 71.8% (inactive); in experiment [5] it was 84.1% (inactive); in experiment [6] (setting [9]) it was 92.1%; in experiment [6] (setting [10]) it was 84.1%. The Her2 level in experiment [2] is 101% (inactive). The differential viability (reversal) in experiment [6] (H69AR cells + 2 uM doxorubicin) was -7.97% (inactive). The inhibition in experiment [7] was -6.16% (inactive); in experiment [8] it was -3.17% (inactive).

Consider `COCCN1Cc2cccc(C(=O)Nc3cccnc3)c2C1=O`, for which the viability was 106% in experiment [1]; 106% (inactive) in experiment [3]; 102% (inactive) in experiment [4]; 93.5% (inactive) in experiment [5]; 98.4% in experiment [6] (setting [9]); 93.5% in experiment [6] (setting [10]). Besides, the Her2 level in experiment [2] was 81% (inactive). Besides, the differential viability (reversal) in experiment [6] (H69AR cells + 2 uM doxorubicin) was -4.91% (inactive). The results for the inhibition in experiment [7] and in experiment [8] were -6.71% (inactive) and 1.9% (inactive), respectively.

With `S=C(c1cccs1)N1CCCC1`, the viability in experiment [1] is 90.5%; in experiment [3] it was 90.5% (inactive); in experiment [4], 96.7% (inactive); in experiment [5], 100% (inactive); in experiment [6] (setting [9]), 89.3%; in experiment [6] (setting [10]), 100%. In addition, the Her2 level in experiment [2] was 110% (inactive). For the same compound, the differential viability (reversal) in experiment [6] (H69AR cells + 2 uM doxorubicin) was 11.2% (inactive). Besides, the inhibition in experiment [7] was 0.52% (inactive); in experiment [8], -8.52% (inactive).

With `Cc1c(C(=O)NCCC2=CCCCC2)oc2ccc(S(=O)(=O)N3CCC4(CC3)OCCO4)cc12`, the viability in experiment [1] is 94.5%; in experiment [3] it was 94.5% (inactive); in experiment [4] it was 49.1% (inactive); in experiment [5] it was 48.1% (active); in experiment [6] (setting [9]), 52.4%; in experiment [6] (setting [10]), 48.1%. For the same compound, in experiment [2], the Her2 level is 104% (inactive). For the same compound, in experiment [6] (H69AR cells + 2 uM doxorubicin), the differential viability (reversal) was -4.29% (inactive). The inhibition in experiment [7] was -10.8% (inactive); in experiment [8], -11.5% (inactive).

The values are drawn from PubChem BioAssay.
